Test results taken from ChEMBL document CHEMBL1156410, “Design and synthesis of a combinatorial chemistry library of 7-acyl, 10-acyl, and 7,10-diacyl analogues of paclitaxel (taxol) using solid phase synthesis” (J Nat Prod, 2002).
In brackets after ≈: the same amount, converted by molar mass.

Experiments:
[1] = Induction of tubulin polymerization at 1 uM by DAPI fluorescence method relative to control
Summary of the method: (§1)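 Microplate assay in PMEG buffer (100 mM PIPES, 1 mM MgSO₄, 2 mM EGTA, 0.1 mM GTP, pH 6.9) containing ligand; DAPI final 10 µM, tubulin final 5 µM. Fluorescence followed at 37 °C, excitation 360/40 nm, emission 460/40 nm. Change in fluorescence normalized to the curve of 10 µM paclitaxel standard. Samples in duplicate, triplicate or quadruplicate; concentrations over 2 orders of magnitude tested.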

[2] = Induction of tubulin polymerization at 10 uM by DAPI fluorescence method relative to control; summary of the method: as §1
[3] = Induction of tubulin polymerization at 0.1 uM by DAPI fluorescence method relative to control; summary of the method: as §1
A2780 = assay: Cytotoxicity against human A2780 cells; type: functional, cell-based
[4] = Induction of tubulin polymerization by DAPI fluorescence method; conditions: read-out: I50; summary of the method: as §1

SMILES | Activity [1] [%] | Activity [2] [%] | Activity [3] [%] | IC50 (A2780) [µg/mL] | IC50 [4] [nM]
CC(=O)O[C@@]12CO[C@@H]1C[C@H](OC(=O)C1CC1)[C@@]1(C)C(=O)[C@H](OC(=O)OCc3ccccc3)C3=C(C)[C@@H](OC(=O)[C@H](O)[C@@H](NC(=O)c4ccccc4)c4ccccc4)C[C@@](O)([C@@H](OC(=O)c4ccccc4)[C@H]21)C3(C)C | 26 | 53 | 10 | – | –
CC(=O)O[C@@]12CO[C@@H]1C[C@H](OC(=O)CN1CCC(N3CCCC3)CC1)[C@@]1(C)C(=O)[C@H](O)C3=C(C)[C@@H](OC(=O)[C@H](O)[C@@H](NC(=O)c4ccccc4)c4ccccc4)C[C@@](O)([C@@H](OC(=O)c4ccccc4)[C@H]21)C3(C)C | – | – | – | 0.96 (≈ 0.954 µM) | 850
CC(=O)O[C@@]12CO[C@@H]1C[C@H](OC(=O)C1CC1)[C@@]1(C)C(=O)[C@H](OC(=O)c3ccccc3)C3=C(C)[C@@H](OC(=O)[C@H](O)[C@@H](NC(=O)c4ccccc4)c4ccccc4)C[C@@](O)([C@@H](OC(=O)c4ccccc4)[C@H]21)C3(C)C | 61 | 91 | 30 | – | –
CC(=O)O[C@@]12CO[C@@H]1C[C@H](OC(=O)CN1CCCCC1)[C@@]1(C)C(=O)[C@H](O)C3=C(C)[C@@H](OC(=O)[C@H](O)[C@@H](NC(=O)c4ccccc4)c4ccccc4)C[C@@](O)([C@@H](OC(=O)c4ccccc4)[C@H]21)C3(C)C | – | – | – | 0.18 (≈ 0.192 µM) | 1020
C/C=C/C(=O)O[C@H]1C(=O)[C@@]2(C)[C@H]([C@H](OC(=O)c3ccccc3)[C@]3(O)C[C@H](OC(=O)[C@H](O)[C@@H](NC(=O)c4ccccc4)c4ccccc4)C(C)=C1C3(C)C)[C@]1(OC(C)=O)CO[C@@H]1C[C@@H]2O | 80 | 117 | 26 | – | –
C/C=C/C(=O)O[C@H]1C(=O)[C@]2(C)[C@@H](OC(=O)CCl)C[C@H]3OC[C@@]3(OC(C)=O)[C@H]2[C@H](OC(=O)c2ccccc2)[C@]2(O)C[C@H](OC(=O)[C@H](O)[C@@H](NC(=O)c3ccccc3)c3ccccc3)C(C)=C1C2(C)C | 66 | 116 | 29 | – | –
CCC(=O)O[C@H]1C(=O)[C@]2(C)[C@@H](OC(=O)c3ccccc3)C[C@H]3OC[C@@]3(OC(C)=O)[C@H]2[C@H](OC(=O)c2ccccc2)[C@]2(O)C[C@H](OC(=O)[C@H](O)[C@@H](NC(=O)c3ccccc3)c3ccccc3)C(C)=C1C2(C)C | 33 | 97 | 0 | – | –
C/C=C/C(=O)O[C@H]1C(=O)[C@]2(C)[C@@H](OC(=O)c3ccccc3)C[C@H]3OC[C@@]3(OC(C)=O)[C@H]2[C@H](OC(=O)c2ccccc2)[C@]2(O)C[C@H](OC(=O)[C@H](O)[C@@H](NC(=O)c3ccccc3)c3ccccc3)C(C)=C1C2(C)C | 66 | 81 | 33 | – | –
CC(=O)O[C@@]12CO[C@@H]1C[C@H](OC(=O)CN1CCNCC1)[C@@]1(C)C(=O)[C@H](O)C3=C(C)[C@@H](OC(=O)[C@H](O)[C@@H](NC(=O)c4ccccc4)c4ccccc4)C[C@@](O)([C@@H](OC(=O)c4ccccc4)[C@H]21)C3(C)C | – | – | – | 0.86 (≈ 0.917 µM) | –
CC(=O)O[C@@]12CO[C@@H]1C[C@H](OC(=O)CN1CCN(C)CC1)[C@@]1(C)C(=O)[C@H](O)C3=C(C)[C@@H](OC(=O)[C@H](O)[C@@H](NC(=O)c4ccccc4)c4ccccc4)C[C@@](O)([C@@H](OC(=O)c4ccccc4)[C@H]21)C3(C)C | – | – | – | 0.67 (≈ 0.704 µM) | 590
CC(=O)O[C@@]12CO[C@@H]1C[C@H](OC(=O)CCl)[C@@]1(C)C(=O)[C@H](OC(=O)c3ccccc3)C3=C(C)[C@@H](OC(=O)[C@H](O)[C@@H](NC(=O)c4ccccc4)c4ccccc4)C[C@@](O)([C@@H](OC(=O)c4ccccc4)[C@H]21)C3(C)C | 56 | 92 | 29 | – | –
CC(=O)O[C@@]12CO[C@@H]1C[C@H](OC(=O)CN1CCN(c3ccc(C(C)=O)cc3)CC1)[C@@]1(C)C(=O)[C@H](O)C3=C(C)[C@@H](OC(=O)[C@H](O)[C@@H](NC(=O)c4ccccc4)c4ccccc4)C[C@@](O)([C@@H](OC(=O)c4ccccc4)[C@H]21)C3(C)C | – | – | – | 0.9 (≈ 0.852 µM) | 4340
CCC(=O)O[C@H]1C(=O)[C@]2(C)[C@@H](OC(=O)CC)C[C@H]3OC[C@@]3(OC(C)=O)[C@H]2[C@H](OC(=O)c2ccccc2)[C@]2(O)C[C@H](OC(=O)[C@H](O)[C@@H](NC(=O)c3ccccc3)c3ccccc3)C(C)=C1C2(C)C | 37 | 111 | 5 | – | –
C/C=C/C(=O)O[C@H]1C(=O)[C@]2(C)[C@@H](OC(=O)C3CC3)C[C@H]3OC[C@@]3(OC(C)=O)[C@H]2[C@H](OC(=O)c2ccccc2)[C@]2(O)C[C@H](OC(=O)[C@H](O)[C@@H](NC(=O)c3ccccc3)c3ccccc3)C(C)=C1C2(C)C | 41 | 109 | 27 | – | –
COc1cccc(C(=O)O[C@H]2C[C@H]3OC[C@@]3(OC(C)=O)[C@H]3[C@H](OC(=O)c4ccccc4)[C@]4(O)C[C@H](OC(=O)[C@H](O)[C@@H](NC(=O)c5ccccc5)c5ccccc5)C(C)=C([C@@H](OC(=O)c5ccccc5)C(=O)[C@]23C)C4(C)C)c1 | 52 | 78 | 22 | – | –
CC(=O)O[C@@]12CO[C@@H]1C[C@H](OC(=O)CCl)[C@@]1(C)C(=O)[C@H](OC(=O)OCc3ccccc3)C3=C(C)[C@@H](OC(=O)[C@H](O)[C@@H](NC(=O)c4ccccc4)c4ccccc4)C[C@@](O)([C@@H](OC(=O)c4ccccc4)[C@H]21)C3(C)C | 20 | 48 | 0 | – | –
CC(=O)O[C@@]12CO[C@@H]1C[C@H](OC(=O)CN1Cc3ccccc3C1)[C@@]1(C)C(=O)[C@H](O)C3=C(C)[C@@H](OC(=O)[C@H](O)[C@@H](NC(=O)c4ccccc4)c4ccccc4)C[C@@](O)([C@@H](OC(=O)c4ccccc4)[C@H]21)C3(C)C | – | – | – | – | 2040
CCC(=O)O[C@H]1C(=O)[C@]2(C)[C@@H](OC(=O)C=C(C)C)C[C@H]3OC[C@@]3(OC(C)=O)[C@H]2[C@H](OC(=O)c2ccccc2)[C@]2(O)C[C@H](OC(=O)[C@H](O)[C@@H](NC(=O)c3ccccc3)c3ccccc3)C(C)=C1C2(C)C | 51 | 120 | 20 | – | –
CCC(=O)O[C@H]1C(=O)[C@]2(C)[C@@H](OC(=O)C3CC3)C[C@H]3OC[C@@]3(OC(C)=O)[C@H]2[C@H](OC(=O)c2ccccc2)[C@]2(O)C[C@H](OC(=O)[C@H](O)[C@@H](NC(=O)c3ccccc3)c3ccccc3)C(C)=C1C2(C)C | 62 | 113 | 6 | – | –
CC(=O)O[C@@]12CO[C@@H]1C[C@H](O)[C@@]1(C)C(=O)[C@H](OC(=O)c3ccccc3)C3=C(C)[C@@H](OC(=O)[C@H](O)[C@@H](NC(=O)c4ccccc4)c4ccccc4)C[C@@](O)([C@@H](OC(=O)c4ccccc4)[C@H]21)C3(C)C | 78 | 113 | 46 | – | –
CCC(=O)O[C@H]1C(=O)[C@@]2(C)[C@H]([C@H](OC(=O)c3ccccc3)[C@]3(O)C[C@H](OC(=O)[C@H](O)[C@@H](NC(=O)c4ccccc4)c4ccccc4)C(C)=C1C3(C)C)[C@]1(OC(C)=O)CO[C@@H]1C[C@@H]2O | 54 | 114 | 13 | – | –
CCCCC(=O)O[C@H]1C[C@H]2OC[C@@]2(OC(C)=O)[C@H]2[C@H](OC(=O)c3ccccc3)[C@]3(O)C[C@H](OC(=O)[C@H](O)[C@@H](NC(=O)c4ccccc4)c4ccccc4)C(C)=C([C@@H](OC(=O)CC)C(=O)[C@]12C)C3(C)C | 51 | 102 | 10 | – | –
CCCC(=O)O[C@H]1C[C@H]2OC[C@@]2(OC(C)=O)[C@H]2[C@H](OC(=O)c3ccccc3)[C@]3(O)C[C@H](OC(=O)[C@H](O)[C@@H](NC(=O)c4ccccc4)c4ccccc4)C(C)=C([C@@H](OC(=O)CC)C(=O)[C@]12C)C3(C)C | 52 | 123 | 4 | – | –
CC(=O)O[C@@]12CO[C@@H]1C[C@H](O)[C@@]1(C)C(=O)[C@H](OC(=O)OCc3ccccc3)C3=C(C)[C@@H](OC(=O)[C@H](O)[C@@H](NC(=O)c4ccccc4)c4ccccc4)C[C@@](O)([C@@H](OC(=O)c4ccccc4)[C@H]21)C3(C)C | 83 | 115 | 34 | – | –
CC(=O)O[C@@]12CO[C@@H]1C[C@H](OC(=O)C=C(C)C)[C@@]1(C)C(=O)[C@H](OC(=O)OCc3ccccc3)C3=C(C)[C@@H](OC(=O)[C@H](O)[C@@H](NC(=O)c4ccccc4)c4ccccc4)C[C@@](O)([C@@H](OC(=O)c4ccccc4)[C@H]21)C3(C)C | 39 | 43 | 10 | – | –
CC(=O)O[C@@]12CO[C@@H]1C[C@H](OC(=O)c1ccccc1)[C@@]1(C)C(=O)[C@H](OC(=O)OCc3ccccc3)C3=C(C)[C@@H](OC(=O)[C@H](O)[C@@H](NC(=O)c4ccccc4)c4ccccc4)C[C@@](O)([C@@H](OC(=O)c4ccccc4)[C@H]21)C3(C)C | 32 | 33 | 10 | – | –
CCC(=O)O[C@H]1C(=O)[C@]2(C)[C@@H](OC(C)=O)C[C@H]3OC[C@@]3(OC(C)=O)[C@H]2[C@H](OC(=O)c2ccccc2)[C@]2(O)C[C@H](OC(=O)[C@H](O)[C@@H](NC(=O)c3ccccc3)c3ccccc3)C(C)=C1C2(C)C | 44 | 111 | 5 | – | –
CCC(=O)O[C@H]1C[C@H]2OC[C@@]2(OC(C)=O)[C@H]2[C@H](OC(=O)c3ccccc3)[C@]3(O)C[C@H](OC(=O)[C@H](O)[C@@H](NC(=O)c4ccccc4)c4ccccc4)C(C)=C([C@@H](OC(=O)OCc4ccccc4)C(=O)[C@]12C)C3(C)C | 3 | 24 | 0 | – | –
CCC(=O)O[C@H]1C(=O)[C@]2(C)[C@@H](OC(=O)CCl)C[C@H]3OC[C@@]3(OC(C)=O)[C@H]2[C@H](OC(=O)c2ccccc2)[C@]2(O)C[C@H](OC(=O)[C@H](O)[C@@H](NC(=O)c3ccccc3)c3ccccc3)C(C)=C1C2(C)C | 72 | 114 | 20 | – | –
